In ChEMBL document CHEMBL1145403, “Structure-based design of flavonoid compounds as a new class of small-molecule inhibitors of the anti-apoptotic Bcl-2 proteins” (J Med Chem, 2007) one finds IC50, Activity and Ki data, which are given here for five compounds.

The source made the active and inactive calls. The rule behind the calls is not given here. Where only a bound is given, the exact number is not on record here.

Test [1] deals with MDA-MB-231. Put plainly: Growth inhibition of human MDA-MB-231 cells after 4 days by WST-based assay. The class given is functional, cell-based. The conditions noted are these: MDA-MB-231, 96 h. Put shortly: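 Cells seeded at 3-4 × 10^3/well together with graded compound concentrations and cultured 4 days. WST-8 added at 10% final, then 2-3 h at 37°C. Absorbance read at 450 nm. IC50 = 50% growth inhibition relative to untreated cells.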

Test [2] relates to MDA-MB-231. In words: Induction of apoptosis in human MDA-MB-231 cells at 0.5 uM after 3 days by Annexin V/propidium iodide staining-based flow cytometry.
The subject of test [3] is MDA-MB-231. In words: Induction of apoptosis in human MDA-MB-231 cells at 1 uM after 3 days by Annexin V/propidium iodide staining.
Test [4] concerns the target Apoptosis regulator Bcl-2 (Homo sapiens, UniProt P10415). Put plainly: Displacement of FAM-Bim peptide from human Bcl2 by fluorescence polarization assay.
The target of test [5] is Induced myeloid leukemia cell differentiation protein Mcl-1 (Homo sapiens, UniProt Q07820). In words: Displacement of FAM-Bim peptide from human Mcl1 by fluorescence polarization assay. Put shortly: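 Compound added from DMSO, 4 h incubation, polarization at ex 485/em 530 nm. IC50 by nonlinear least-squares fit; Ki from the FP equation.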
Test [6] concerns MDA-MB-231. In words: Induction of apoptosis in human MDA-MB-231 cells after 3 days by Annexin V/propidium iodide staining-based flow cytometry. (In general: Flow cytometry measures light scatter and fluorescence of single cells or particles in a stream.)

Induced myeloid leukemia cell differentiation protein Mcl-1, sequence (Q07820 whole entry): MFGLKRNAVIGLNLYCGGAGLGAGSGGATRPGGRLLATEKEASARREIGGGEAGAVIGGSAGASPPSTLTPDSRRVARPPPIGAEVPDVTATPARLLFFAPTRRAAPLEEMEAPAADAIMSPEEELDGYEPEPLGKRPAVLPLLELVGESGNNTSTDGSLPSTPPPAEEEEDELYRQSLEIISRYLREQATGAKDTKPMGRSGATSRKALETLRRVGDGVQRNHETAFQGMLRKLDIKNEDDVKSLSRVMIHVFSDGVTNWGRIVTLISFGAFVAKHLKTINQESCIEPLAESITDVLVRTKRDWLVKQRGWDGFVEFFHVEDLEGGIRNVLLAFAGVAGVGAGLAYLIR
Apoptosis regulator Bcl-2, sequence (P10415 whole entry): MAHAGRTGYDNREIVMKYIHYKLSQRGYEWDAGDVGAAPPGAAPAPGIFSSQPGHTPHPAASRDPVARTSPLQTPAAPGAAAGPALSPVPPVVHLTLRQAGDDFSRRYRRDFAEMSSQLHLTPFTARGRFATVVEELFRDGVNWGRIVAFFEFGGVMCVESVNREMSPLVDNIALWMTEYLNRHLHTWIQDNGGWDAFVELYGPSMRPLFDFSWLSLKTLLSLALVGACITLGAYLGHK

A word on the IC50: it is the point on the concentration scale where inhibition reaches its midpoint. Higher therefore signals weaker potency. By Ki is commonly meant the equilibrium dissociation constant of an inhibitor or competing ligand from its target. Low readings indicate a stronger hold on the target, high ones a looser hold on the target. In the case of `Cc1oc2c(CC(C)C)c(O)c(O)c(O)c2c(=O)c1-c1ccc(-c2c(C)oc3c(CC(C)C)c(O)c(O)c(O)c3c2=O)cc1`, half-maximal inhibition in the test on MDA-MB-231 [1] (IC50) required 110 nM. In addition, the Activity is 24.5% in the test with MDA-MB-231 [2], 64.4% with MDA-MB-231 [3] and “Dose-dependent effect” in the test with MDA-MB-231 [6]. Also, the Ki in test [4] came to 17 nM; in test [5], 18 nM.
As for `Cc1cc2c(C(C)C)c(O)c(O)c(C=O)c2c(O)c1-c1c(C)cc2c(C(C)C)c(O)c(O)c(C=O)c2c1O` [GOSSYPOL], in the test on MDA-MB-231 [1], the IC50 is 1900 nM. In test [5], the Ki was 280 nM.
For `Cc1oc2c(CC(C)C)c(O)c(O)c(O)c2c(=O)c1-c1ccccc1`, the IC50 in the test on MDA-MB-231 [1] stood at 5300 nM. Further, the values for the Ki in test [4] and in test [5] were 340 nM and 400 nM, respectively.
Turning to `Cc1cc(=O)c2c(O)c(O)c(O)c(CC(C)C)c2o1`, in the test with MDA-MB-231 [1], half-maximal inhibition (IC50) required 30000 nM. For the same compound, the values for the Ki in test [4] and in test [5] were 730 nM and 1690 nM, respectively.
As to `COc1c(OC)c(OC)c2c(=O)c(-c3ccc(-c4c(C)oc5c(CC(C)C)c(OC)c(OC)c(OC)c5c4=O)cc3)c(C)oc2c1CC(C)C`, the IC50 in the test with MDA-MB-231 [1] is greater than 100000 nM. In addition, the outcome in test [4] and in test [5] was inactive.
